Source: PubChem BioAssay
HTRA1 inh = HTRA1 (human) protease inhibition. Q92743. recombinant HTRA1, FP-rhodamine activity-based probe, fluorescence polarization. inhibition, % at 5.96 µM. hit rate 0.5% among 340,000. AID 504803; in the data active = inhibition above about 36%
TCR CD3 inh = inhibitors of human TCR-CD3 interaction; TAMRA-labeled TCR probe fluorescence, biochemical; hit rate 0.37% among 360,000; AID 651800; inhibition, % at 9.4 µM; in the data active = inhibition above about 19%;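 also: recombinant mutant TCR 2C K166C tagged with TAMRA read by polarization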
PRMT1 inh = PRMT1 (human) inhibition, primary screen | recombinant PRMT1, activity-based probe fluorescence polarization | inhibition, % at 2.79 µM | hit rate 1.3% among 370,000;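 active = inhibition above about 21% made by adding two undisclosed values, limit read from the data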
SIAE inh = human SIAE inhibition, primary screen. Q9HAT2. SIAE FP-Rh probe binding, fluorescence polarization. inhibition, % at 9.66 µM. hit rate 0.69% among 370,000;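 active = inhibition above a cutoff: mean of compounds within the control limits plus 3 SD of those, cut at about 17% in these data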
ATG4B inh = ATG4B (human) cysteine protease inhibition | Q9Y4P1 | inhibition, % at 8.33 µM | ATG4B cleavage of LC3-PLA2, NBD-HPC fluorescence, 1 h | hit rate 0.51% among 340,000; in the data active = inhibition above about 40%
Target sequence (Q9Y4P1 whole entry, looked up): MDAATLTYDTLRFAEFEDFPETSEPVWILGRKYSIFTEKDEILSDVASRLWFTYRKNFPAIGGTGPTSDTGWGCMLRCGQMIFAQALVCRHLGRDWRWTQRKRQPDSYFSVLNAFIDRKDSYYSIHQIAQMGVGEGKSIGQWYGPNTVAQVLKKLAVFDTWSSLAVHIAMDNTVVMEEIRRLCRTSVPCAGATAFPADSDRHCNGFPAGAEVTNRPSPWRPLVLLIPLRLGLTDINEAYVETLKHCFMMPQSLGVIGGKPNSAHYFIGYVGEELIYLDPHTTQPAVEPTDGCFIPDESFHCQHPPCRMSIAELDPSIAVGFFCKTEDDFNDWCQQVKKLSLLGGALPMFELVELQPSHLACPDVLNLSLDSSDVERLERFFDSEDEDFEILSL
ABHD4 inh = ABHD4 (mouse) inhibition, primary FP screen; hit rate 0.54% among 370,000; AID 720543; inhibition, % at 8.92 µM; purified mABHD4, FP-Rh probe fluorescence polarization;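 active = inhibition exceeding the mean over every tested compound plus 3 SD, cut at about 30% in these data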
Target sequence (Q8VD66 whole entry, looked up): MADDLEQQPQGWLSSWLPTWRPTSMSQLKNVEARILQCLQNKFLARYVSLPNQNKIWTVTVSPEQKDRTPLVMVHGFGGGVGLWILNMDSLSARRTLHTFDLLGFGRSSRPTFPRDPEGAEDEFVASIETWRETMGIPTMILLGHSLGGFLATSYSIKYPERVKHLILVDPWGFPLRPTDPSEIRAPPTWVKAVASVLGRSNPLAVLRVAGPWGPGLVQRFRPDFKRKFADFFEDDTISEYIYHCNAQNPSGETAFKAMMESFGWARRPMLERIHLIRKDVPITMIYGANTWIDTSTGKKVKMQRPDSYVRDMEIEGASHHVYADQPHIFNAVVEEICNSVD
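Material: mouse ABHD4 enzyme, wild type; Benchmarks: S159A mutant high control, sample median low control; Buffer or medium: HEPES pH 7.0, NaCl, Pluronic buffer; Signal: fluorescence polarization; Read-out: percent inhibition of probe binding, normalized to plate controls; Timing: pre-incubation 45 min, probe exposure 60 min, at 25 °C; Dosing: 8.92 µM, single dose.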
Of the large screens only hits and unclear results are named; the others gave an inactive call. Only some compounds are listed: those with a hit (about 2.9% of all), similar ones and a draw of the others.

O=C(O)c1ccc(S(=O)(=O)Nc2ccc(O)c(Sc3nc4ccccc4s3)c2)cc1	PRMT1 inh 22
CN1C(=O)c2cc(NC(=O)C3CCCCC3)ccc2OC[C@H]2O[C@@H](CC(=O)NC3CCCC3)CC[C@H]21	none (no result: HTRA1 inh, TCR CD3 inh, ATG4B inh)
Cc1ccc(-n2c(SCc3cccc(F)c3)nc3sc4c(c3c2=O)CCCC4)cc1	none (no result: HTRA1 inh, TCR CD3 inh, ATG4B inh)
Cc1c(N=Cc2cc(Br)cc(Br)c2O)cccc1C(=O)O	ATG4B inh 46
CC(c1ccccc1)n1cc(C(=O)N2CCCC2)nn1 (centres undefined)	none (no result: HTRA1 inh, TCR CD3 inh, ATG4B inh)
CC(C)(C)c1csc(NC(=O)CSc2nc3ccccc3c(=O)[nH]2)n1	none
N#Cc1ccc(C(C(=O)NC2CCCCC2)n2c(=O)c(-c3ccco3)nc3ccccc32)cc1 (centres undefined)	PRMT1 inh 22 (no result: HTRA1 inh, ATG4B inh)
CC1CCCC(C)N1C(=O)COC(=O)/C=C/c1ccc(Br)o1 (centres undefined)	none
Cc1ccc(-n2c(-c3cc(-c4ccco4)[nH]n3)n[nH]c2=S)c(Br)c1	none
O=C1CSC(=S)N1/N=C/C=C/c1ccccc1	PRMT1 inh 21
Cc1[nH]c2ccccc2c1CCO	none
COC(=O)[C@]12C[C@H](CC(=O)NCCCCc3ccccc3)C(=O)N(Cc3cccc4ccccc34)C1=C[C@H](COCc1ccccc1)O[C@@H]2C	none (no result: HTRA1 inh, TCR CD3 inh, ATG4B inh)
O=C(CCN1CCC(c2ccccc2)C1)c1ccccc1 (centres undefined)	none (no result: TCR CD3 inh, PRMT1 inh, SIAE inh, ABHD4 inh)
O=C(CN1C(=O)/C(=C\c2ccco2)SC1=S)Nc1ccc(O)cc1C(=O)O	PRMT1 inh 43
COC(=O)[C@]12C[C@H](CC(=O)NCc3cccc4ccccc34)C(=O)N(Cc3ccco3)C1=C[C@H](C1CCCC1)O[C@@H]2C	none (no result: HTRA1 inh, TCR CD3 inh, ATG4B inh)
Cc1ccc(-n2nc3c(N4CCC(C(=O)N5CCCCCC5)CC4)nnc(C)c3c2C)cc1	ATG4B inh 71 (no result: TCR CD3 inh, PRMT1 inh, SIAE inh, ABHD4 inh)
O=C(O)CCC(C(=O)O)n1c(O)c(C2=c3ccccc3=NC2=O)sc1=S (centres undefined)	PRMT1 inh 23
O=C1C(=C(O)c2ccccc2)C(=O)c2ccccc21	none
COc1ccc2c(c1)-c1nc(/N=C/c3ccc(O)cc3)sc1CC2	PRMT1 inh 36
Cc1ccccc1-n1sc2cc(F)ccc2c1=O	PRMT1 inh 88
C=CC[C@]12C[C@@]3(O[C@H](C4CCCCC4)N=C3C[C@H](c3ccc(OC)cc3)[C@H]1C)N(Cc1ccncc1)C2=O	none (no result: HTRA1 inh, ATG4B inh)
O=C(Nc1cccc(F)c1)/C(=C\c1ccco1)NC(=O)c1ccco1	PRMT1 inh 24
CC(=NNC(=S)N1CCCCC1)c1ccccn1	none (no result: ATG4B inh)
N=C(N)SCP(=O)(c1ccccc1)c1ccccc1	PRMT1 inh 68
CC(=O)NN1C(=O)/C(=C/c2ccc(Br)o2)SC1=S	PRMT1 inh 25
CCOC(=O)c1ccc(N2C(=O)CC(NC3CCN(C(=O)c4ccc(F)cc4)CC3)C2=O)cc1 (centres undefined)	none
CCCCN1CCN(C(=O)C2CCCN(C(=O)c3ccc4c(c3)NC(=O)CS4)C2)CC1 (centres undefined)	none (no result: HTRA1 inh, TCR CD3 inh, ATG4B inh)
Cc1cccc(NC(=O)CSc2nc(N)cc(N)n2)c1	none
CC(=O)Nc1n[nH]c(=S)s1	none
COc1ccc(C(C(=O)N(C)C2CCCC2)N(Cc2ccc(F)cc2)C(=O)c2csc3ccc(Cl)cc23)cc1OC (centres undefined)	none (no result: HTRA1 inh, TCR CD3 inh, ATG4B inh)
O=C(CNS(=O)(=O)c1ccccc1)N1CCN(c2ccccn2)CC1	none (no result: HTRA1 inh, TCR CD3 inh, ATG4B inh)
Cc1[nH]n(-c2ccccc2)c(=O)c1-c1ccccc1	SIAE inh 18
Cn1ncc2c(c(SCc3ccc(Cl)cc3Cl)nn2C)c1=O	PRMT1 inh 22
CC(=O)N1CCc2c(sc(NC(=O)C3CC3)c2-c2nc3ccccc3s2)C1	PRMT1 inh 30
COc1ccccc1C/C(N)=N/OC(=O)c1cccc([N+](=O)[O-])c1	none
COc1ccccc1NS(=O)(=O)c1cc(NC(=O)c2cccs2)ccc1N1CCCC1	PRMT1 inh 23
NS(=O)(=O)c1ccc(NC(=O)CSc2nc3ccccc3c(=O)n2-c2ccc(Br)cc2)cc1	none (no result: HTRA1 inh, TCR CD3 inh, ATG4B inh)
Cc1ccc(-c2cc(-c3nnc4sc(COc5ccccc5)nn34)[nH]n2)cc1	none (no result: HTRA1 inh, TCR CD3 inh, ATG4B inh)
CC(C)(C)c1ccc(C#C[C@@H]2C=C[C@H](O)[C@@H](COC(=O)Nc3ccccc3)O2)cc1	none (no result: HTRA1 inh, ATG4B inh)
COC(=O)c1ccccc1NC1=C/C(=N\S(=O)(=O)c2ccc(C(=O)O)cc2)c2ccccc2C1=O	HTRA1 inh 45 (no result: TCR CD3 inh, PRMT1 inh, SIAE inh, ABHD4 inh)
COC(=O)C1=C(C)N(C)C(=NCc2ccccc2C(F)(F)F)NC1c1ccc(Cl)cc1 (centres undefined)	none (no result: HTRA1 inh, ATG4B inh)
COC(=O)[C@]12C[C@H](CC(=O)NCC3CCCCC3)C(=O)N(Cc3ccccc3)C1=C[C@H](COCc1ccccc1)O[C@@H]2C	none (no result: HTRA1 inh, TCR CD3 inh, ATG4B inh)
O=C(c1ccccc1)C(Sc1ncn[nH]1)c1ccccc1 (centres undefined)	PRMT1 inh 23
CCn1ccc(C(=O)NC2=NCCS2)n1	PRMT1 inh 24
Cc1nc2cc3nc(C)sc3cc2s1	PRMT1 inh 22
CCCCCCCCS(=O)c1sc2nc3c(cc2c1N)CCCC3 (centres undefined)	PRMT1 inh 24
COc1ccc2nc(Nc3sc4c(c3C(N)=O)CCCC4)sc2c1	PRMT1 inh 45
COc1ccccc1NS(=O)(=O)c1cc(NC(=O)C2CCCC2)ccc1N1CCOCC1	PRMT1 inh 23
COC(=O)c1ccc(NC(=S)Nc2ccc(O)cc2)cc1	none
O=C1C=CC2(C=C1)O[C@H](Cc1ccccc1)[C@@H](Cc1ccccc1)O2	PRMT1 inh 51
Fc1cccc(F)c1/C=N/Nc1ccccn1	none
O=c1c2cc(C(F)(F)F)ccc2sn1-c1ccccc1	PRMT1 inh 71 (no result: ATG4B inh)
CCC(c1nnc(SCC(=O)Nc2cc(C)on2)o1)N(C)C (centres undefined)	none
CCOC(=O)[C@@]12CCCC3=C1N(CCC3)C(=O)[C@H]2CC(=O)NCc1ccc(OC)c(OC)c1	none (no result: HTRA1 inh, TCR CD3 inh, ATG4B inh)
Cc1cccc(Cn2cc(COC(=O)N3CCCC3)nn2)c1	none (no result: HTRA1 inh, TCR CD3 inh, ATG4B inh)
CC(=O)Nc1cccc(C(=O)/C=C/c2ccc[nH]2)c1	PRMT1 inh 22
Cc1ccc(NC(=O)CN(C)Cc2c(O)ccc3ccccc23)cc1	PRMT1 inh 21 (no result: HTRA1 inh)
O=C(CN1CCCC1)Nc1ccc(Cl)cc1C(F)(F)F	none
CC1=C(C#N)C(=O)NC(=O)/C1=C\c1ccc(-c2cc(C)c(C)cc2[N+](=O)[O-])o1	PRMT1 inh 40, ABHD4 inh 41
CC(=O)Nc1sc2c(c1-c1nc3ccccc3s1)CCN(C(C)=O)C2	none (no result: HTRA1 inh, TCR CD3 inh, ATG4B inh)
Cc1ccc(CN2CCCCC(NC(=O)Nc3ccccc3F)C2=O)cc1 (centres undefined)	none (no result: HTRA1 inh, TCR CD3 inh, ATG4B inh)
COc1cccc(C(=O)/C=C2\Sc3ccccc3N2C)c1	none
CCC(=O)OCOc1ccc(/C=C2/CCC(CN(C)C)C2=O)cc1 (centres undefined)	PRMT1 inh 37
O=c1c2ccccc2sn1-c1ccccc1	PRMT1 inh 95
